Laboratory results from ChEMBL document CHEMBL2380296, “Structure-based design and optimization of 2-aminothiazole-4-carboxamide as a new class of CHK1 inhibitors” (Bioorg Med Chem Lett, 2013).

Tests used:
[1] = Plasma concentration in rat at 10 mg/kg, po measured at 1 hr; format: ADME, organism-based; parameters: dose 10 mg/kg, route oral
[2] = Plasma concentration in rat at 10 mg/kg, po measured at 6 hrs; format: ADME, organism-based; parameters: dose 10 mg/kg, route oral
[3] = Plasma concentration in rat at 10 mg/kg, po measured at 24 hrs; format: ADME, organism-based; parameters: dose 10 mg/kg, route oral
[4] = target: RAC-alpha serine/threonine-protein kinase (Homo sapiens, UniProt P31749); assay: Inhibition of human AKT1
hERG (KCNH2) [5] = target: T1, hERG (KCNH2) (Homo sapiens, UniProt Q12809); assay: Inhibition of human ERG at 1 uM after 5 mins by voltage clamp assay relative to control
hERG (KCNH2) [6] = target: T1, hERG (KCNH2); assay: Inhibition of human ERG expressed in mouse L929 cells at 10 uM by IonWorks assay relative to control; format: cell-based; settings: mouse L929 cells expressing human ERG
hERG (KCNH2) [7] = target: T1, hERG (KCNH2); assay: Inhibition of human ERG expressed in mouse L929 cells at 1 uM by IonWorks assay relative to control; format: cell-based; settings: mouse L929 cells expressing human ERG
hERG (KCNH2) [8] = target: T1, hERG (KCNH2); assay: Inhibition of human ERG transfected in CHO cells at 1.5 ug/mL by rubidium efflux assay relative to control; format: cell-based; settings: CHO cells transfected with human ERG
[9] = target: Cannabinoid receptor 1 (Homo sapiens) (UniProt P21554); assay: Inhibition of CB1 receptor (unknown origin) at 20 ug/mL relative to control
Cytochrome P450 2D6 = Cytochrome P450 2D6 (Homo sapiens, UniProt P10635); assay: Time-dependent inhibition of CYP2D6 in human liver microsomes using dextromethorphan as substrate incubated for 30 mins prior to substrate addition measured after 30 mins by LC-MS/MS analysis; format: ADME, Microsome
Cytochrome P450 3A4 [10] = target: T2, Cytochrome P450 3A4 (Homo sapiens, UniProt P08684); assay: Time-dependent inhibition of CYP3A4 in human liver microsomes using 6beta-hydroxylase as substrate incubated for 30 mins prior to substrate addition measured after 30 mins by LC-MS/MS analysis; format: ADME, Microsome
Cytochrome P450 2C9 = Cytochrome P450 2C9 (Homo sapiens, UniProt P11712); assay: Inhibition of CYP2C9 in human liver microsomes using tolbutamide as substrate by LC-MS/MS analysis; format: ADME, Microsome
Cytochrome P450 3A4 [11] = target: T2, Cytochrome P450 3A4; assay: Inhibition of CYP3A4 in human liver microsomes using […] as substrate by LC-MS/MS analysis; format: ADME, Microsome
[12] = Tmax in rat at 10 mg/kg, po; format: ADME, organism-based; parameters: dose 10 mg/kg, route oral; settings: in vivo
[13] = Cmax in rat at 10 mg/kg, po; format: ADME, organism-based; parameters: dose 10 mg/kg, route oral; settings: in vivo
[14] = AUC in rat at 10 mg/kg, po; format: ADME, organism-based; parameters: dose 10 mg/kg, route oral; settings: plasma
[15] = target: Vasopressin V2 receptor (Homo sapiens) (UniProt P30518); assay: Inhibition of vasopressin V2 receptor (unknown origin) at 2 ug/mL relative to control
[16] = target: Vasopressin V1b receptor (Homo sapiens) (UniProt P47901); assay: Inhibition of vasopressin V1b receptor (unknown origin) at 2 ug/mL relative to control
[17] = target: Vasopressin V1a receptor (Homo sapiens) (UniProt P37288); assay: Inhibition of vasopressin V1a receptor (unknown origin) at 2 ug/mL relative to control
[18] = target: Oxytocin receptor (Homo sapiens) (UniProt P30559); assay: Inhibition of oxytocin receptor (unknown origin) at 2 ug/mL relative to control
[19] = target: 5-hydroxytryptamine receptor 1A (Homo sapiens) (UniProt P08908); assay: Inhibition of 5HT-1A receptor (unknown origin) at 2 ug/mL relative to control
[20] = target: Muscarinic acetylcholine receptor M5 (Homo sapiens) (UniProt P08912); assay: Inhibition of muscarinic M5 receptor (unknown origin) at 2 ug/mL relative to control
[21] = target: Muscarinic acetylcholine receptor M4 (Homo sapiens) (UniProt P08173); assay: Inhibition of muscarinic M4 receptor (unknown origin) at 2 ug/mL relative to control
[22] = target: Muscarinic acetylcholine receptor M3 (Homo sapiens) (UniProt P20309); assay: Inhibition of muscarinic M3 receptor (unknown origin) at 2 ug/mL relative to control
[23] = target: Muscarinic acetylcholine receptor M2 (Homo sapiens) (UniProt P08172); assay: Inhibition of muscarinic M2 receptor (unknown origin) at 2 ug/mL relative to control
[24] = target: Histamine H1 receptor (Homo sapiens) (UniProt P35367); assay: Inhibition of histamine H1 receptor (unknown origin) at 1 ug/mL relative to control
[25] = target: D(1A) dopamine receptor (Homo sapiens) (UniProt P21728); assay: Inhibition of dopamine D1 receptor (unknown origin) at 2 ug/mL relative to control
[26] = target: C-X-C chemokine receptor type 3 (Homo sapiens) (UniProt P49682); assay: Inhibition of CXCR3 (unknown origin) at 2 ug/mL relative to control
[27] = Plasma concentration in rat at 10 mg/kg, po measured at 4 hrs; format: ADME, organism-based; parameters: dose 10 mg/kg, route oral
[28] = target: Alpha-2B adrenergic receptor (Homo sapiens) (UniProt P18089); assay: Inhibition of adrenergic alpha-2B receptor (unknown origin) at 1 ug/mL relative to control
[29] = target: Alpha-1B adrenergic receptor (Homo sapiens) (UniProt P35368); assay: Inhibition of adrenergic alpha-1B receptor (unknown origin) at 1 ug/mL relative to control
[30] = target: Alpha-1A adrenergic receptor (Homo sapiens) (UniProt P35348); assay: Inhibition of adrenergic alpha-1A receptor (unknown origin) at 1 ug/mL relative to control
[31] = target: Adenosine receptor A2a (Homo sapiens) (UniProt P29274); assay: Inhibition of adenosine A2A receptor (unknown origin) at 2 ug/mL relative to control
[32] = target: Ribosomal protein S6 kinase alpha-3 (Homo sapiens, UniProt P51812); assay: Inhibition of human RSK2
[33] = target: Testis-specific serine/threonine-protein kinase 2 (Homo sapiens, UniProt Q96PF2); assay: Inhibition of human TSSK2
[34] = target: Rho-associated protein kinase 2 (Homo sapiens, UniProt O75116); assay: Inhibition of human ROCK2
[35] = target: Protein kinase C alpha type (Homo sapiens, UniProt P17252); assay: Inhibition of human PKCA
[36] = target: Serine/threonine-protein kinase PLK3 (Homo sapiens, UniProt Q9H4B4); assay: Inhibition of human PLK3
[37] = target: Serine/threonine-protein kinase Nek2 (Homo sapiens, UniProt P51955); assay: Inhibition of human NEK2
[38] = target: Tyrosine-protein kinase JAK2 (Homo sapiens, UniProt O60674); assay: Inhibition of human JAK2
[39] = target: Mitogen-activated protein kinase 1 (Homo sapiens, UniProt P28482); assay: Inhibition of human ERK2
[40] = target: Insulin-like growth factor 1 receptor (Homo sapiens, UniProt P08069); assay: Inhibition of human IGF1R
[41] = target: Casein kinase I isoform delta (Homo sapiens, UniProt P48730); assay: Inhibition of human CSNK1D
[42] = target: Cyclin-dependent kinase 2 (Homo sapiens, UniProt P24941); assay: Inhibition of human CDK2
In short: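 Biochemical kinase inhibition assay. Reported values are averages of duplicate or triplicate determinations, with a standard deviation of 10%.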

T1 sequence (Q12809 whole entry): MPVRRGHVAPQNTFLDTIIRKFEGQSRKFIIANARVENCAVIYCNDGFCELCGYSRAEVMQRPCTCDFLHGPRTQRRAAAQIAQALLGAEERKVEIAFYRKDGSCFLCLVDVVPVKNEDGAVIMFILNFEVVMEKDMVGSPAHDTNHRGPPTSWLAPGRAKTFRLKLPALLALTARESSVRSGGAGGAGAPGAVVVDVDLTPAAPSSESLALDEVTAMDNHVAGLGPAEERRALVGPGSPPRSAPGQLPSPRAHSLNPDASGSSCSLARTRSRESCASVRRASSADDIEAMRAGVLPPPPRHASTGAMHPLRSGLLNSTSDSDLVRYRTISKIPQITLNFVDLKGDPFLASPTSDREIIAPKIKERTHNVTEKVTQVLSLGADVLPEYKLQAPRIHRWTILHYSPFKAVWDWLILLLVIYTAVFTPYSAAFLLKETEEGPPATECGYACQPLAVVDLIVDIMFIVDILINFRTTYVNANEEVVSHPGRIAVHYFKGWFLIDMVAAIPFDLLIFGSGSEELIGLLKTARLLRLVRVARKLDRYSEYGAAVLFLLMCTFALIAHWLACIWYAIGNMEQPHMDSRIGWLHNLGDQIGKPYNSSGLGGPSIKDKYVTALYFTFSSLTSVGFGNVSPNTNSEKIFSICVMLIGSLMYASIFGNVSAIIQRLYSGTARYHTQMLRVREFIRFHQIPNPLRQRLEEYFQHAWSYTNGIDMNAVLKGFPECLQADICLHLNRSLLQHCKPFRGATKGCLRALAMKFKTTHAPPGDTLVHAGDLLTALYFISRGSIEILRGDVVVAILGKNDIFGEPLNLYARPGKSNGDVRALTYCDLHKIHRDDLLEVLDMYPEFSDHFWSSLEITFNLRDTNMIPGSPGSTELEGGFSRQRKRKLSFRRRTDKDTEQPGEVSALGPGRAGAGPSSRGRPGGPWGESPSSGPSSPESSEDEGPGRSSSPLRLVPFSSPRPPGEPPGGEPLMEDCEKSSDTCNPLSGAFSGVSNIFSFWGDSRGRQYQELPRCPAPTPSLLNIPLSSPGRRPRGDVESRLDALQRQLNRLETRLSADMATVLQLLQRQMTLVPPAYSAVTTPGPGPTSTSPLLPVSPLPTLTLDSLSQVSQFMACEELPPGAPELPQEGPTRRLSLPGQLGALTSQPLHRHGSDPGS
T2 sequence (P08684 whole entry): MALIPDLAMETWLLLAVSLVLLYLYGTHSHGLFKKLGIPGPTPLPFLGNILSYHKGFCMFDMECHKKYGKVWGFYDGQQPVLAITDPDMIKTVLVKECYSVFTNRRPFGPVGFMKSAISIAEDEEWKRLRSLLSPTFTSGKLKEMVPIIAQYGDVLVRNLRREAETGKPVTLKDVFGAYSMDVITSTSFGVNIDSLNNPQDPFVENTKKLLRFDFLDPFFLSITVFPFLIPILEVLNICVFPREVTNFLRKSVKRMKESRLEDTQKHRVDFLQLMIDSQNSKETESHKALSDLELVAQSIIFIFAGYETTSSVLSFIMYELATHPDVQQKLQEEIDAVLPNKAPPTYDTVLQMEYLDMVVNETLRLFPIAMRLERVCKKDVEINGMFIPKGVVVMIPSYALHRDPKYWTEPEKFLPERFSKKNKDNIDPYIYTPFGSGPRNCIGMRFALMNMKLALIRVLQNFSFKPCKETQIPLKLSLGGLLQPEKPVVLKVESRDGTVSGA
Sequence of D(1A) dopamine receptor (Homo sapiens) (P21728 whole entry): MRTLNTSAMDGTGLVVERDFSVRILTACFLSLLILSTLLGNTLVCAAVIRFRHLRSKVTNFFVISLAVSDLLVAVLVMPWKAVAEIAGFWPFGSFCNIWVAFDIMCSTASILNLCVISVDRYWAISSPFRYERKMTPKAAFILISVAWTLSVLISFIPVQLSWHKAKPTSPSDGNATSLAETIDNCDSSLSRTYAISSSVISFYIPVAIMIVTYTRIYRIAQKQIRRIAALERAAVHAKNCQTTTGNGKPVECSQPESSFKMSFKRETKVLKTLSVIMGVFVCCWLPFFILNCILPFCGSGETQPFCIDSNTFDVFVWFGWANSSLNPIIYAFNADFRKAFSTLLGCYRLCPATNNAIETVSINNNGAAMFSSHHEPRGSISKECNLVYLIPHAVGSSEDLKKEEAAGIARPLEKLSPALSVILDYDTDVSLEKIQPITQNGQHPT
Sequence of Insulin-like growth factor 1 receptor (P08069 31-736 limits assumed): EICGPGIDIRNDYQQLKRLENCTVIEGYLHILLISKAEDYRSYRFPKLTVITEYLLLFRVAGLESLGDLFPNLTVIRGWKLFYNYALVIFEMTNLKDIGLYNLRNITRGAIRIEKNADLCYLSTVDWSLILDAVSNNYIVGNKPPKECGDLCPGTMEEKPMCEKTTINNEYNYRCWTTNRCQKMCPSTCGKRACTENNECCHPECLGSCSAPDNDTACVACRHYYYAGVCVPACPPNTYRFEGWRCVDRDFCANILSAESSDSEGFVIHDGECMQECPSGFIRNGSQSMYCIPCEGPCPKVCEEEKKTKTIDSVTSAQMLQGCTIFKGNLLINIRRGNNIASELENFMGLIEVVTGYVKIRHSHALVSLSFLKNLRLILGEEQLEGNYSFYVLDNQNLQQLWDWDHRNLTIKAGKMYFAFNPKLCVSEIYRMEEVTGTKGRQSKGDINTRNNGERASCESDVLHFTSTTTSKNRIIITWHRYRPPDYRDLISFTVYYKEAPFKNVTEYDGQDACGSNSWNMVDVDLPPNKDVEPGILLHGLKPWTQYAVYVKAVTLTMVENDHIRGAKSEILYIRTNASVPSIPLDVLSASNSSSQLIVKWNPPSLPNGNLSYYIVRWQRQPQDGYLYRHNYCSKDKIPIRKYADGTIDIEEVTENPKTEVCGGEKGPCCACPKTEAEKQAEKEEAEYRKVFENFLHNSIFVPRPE
Sequence of Insulin-like growth factor 1 receptor (P08069 741-1367 limits assumed): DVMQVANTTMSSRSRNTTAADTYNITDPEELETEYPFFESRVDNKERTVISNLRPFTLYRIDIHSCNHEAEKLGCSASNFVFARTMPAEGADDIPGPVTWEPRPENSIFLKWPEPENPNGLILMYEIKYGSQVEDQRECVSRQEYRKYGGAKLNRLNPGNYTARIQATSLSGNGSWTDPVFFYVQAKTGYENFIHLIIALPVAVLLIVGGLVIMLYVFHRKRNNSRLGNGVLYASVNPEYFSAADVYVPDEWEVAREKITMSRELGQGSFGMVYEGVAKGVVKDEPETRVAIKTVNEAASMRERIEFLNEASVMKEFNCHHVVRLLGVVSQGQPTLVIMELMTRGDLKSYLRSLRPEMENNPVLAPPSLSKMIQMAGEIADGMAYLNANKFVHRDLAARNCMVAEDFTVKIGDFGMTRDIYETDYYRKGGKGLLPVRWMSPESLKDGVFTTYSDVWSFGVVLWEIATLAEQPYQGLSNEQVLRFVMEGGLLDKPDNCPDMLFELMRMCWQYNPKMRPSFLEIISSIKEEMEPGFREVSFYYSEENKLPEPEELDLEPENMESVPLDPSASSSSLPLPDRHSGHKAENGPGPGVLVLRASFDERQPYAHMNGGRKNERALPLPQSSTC
Sequence of 5-hydroxytryptamine receptor 1A (Homo sapiens) (P08908 whole entry): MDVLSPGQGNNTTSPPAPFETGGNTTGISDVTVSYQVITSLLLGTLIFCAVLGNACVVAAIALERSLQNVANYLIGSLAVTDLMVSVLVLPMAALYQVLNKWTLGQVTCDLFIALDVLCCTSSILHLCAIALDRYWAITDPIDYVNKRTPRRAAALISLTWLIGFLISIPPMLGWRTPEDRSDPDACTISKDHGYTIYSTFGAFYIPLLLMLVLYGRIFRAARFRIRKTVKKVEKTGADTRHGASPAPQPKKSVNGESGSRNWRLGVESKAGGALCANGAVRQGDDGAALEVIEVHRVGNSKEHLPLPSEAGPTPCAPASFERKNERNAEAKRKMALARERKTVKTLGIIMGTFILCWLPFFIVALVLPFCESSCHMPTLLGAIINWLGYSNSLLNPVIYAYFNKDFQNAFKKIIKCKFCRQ
Sequence of Alpha-2B adrenergic receptor (Homo sapiens) (P18089 whole entry): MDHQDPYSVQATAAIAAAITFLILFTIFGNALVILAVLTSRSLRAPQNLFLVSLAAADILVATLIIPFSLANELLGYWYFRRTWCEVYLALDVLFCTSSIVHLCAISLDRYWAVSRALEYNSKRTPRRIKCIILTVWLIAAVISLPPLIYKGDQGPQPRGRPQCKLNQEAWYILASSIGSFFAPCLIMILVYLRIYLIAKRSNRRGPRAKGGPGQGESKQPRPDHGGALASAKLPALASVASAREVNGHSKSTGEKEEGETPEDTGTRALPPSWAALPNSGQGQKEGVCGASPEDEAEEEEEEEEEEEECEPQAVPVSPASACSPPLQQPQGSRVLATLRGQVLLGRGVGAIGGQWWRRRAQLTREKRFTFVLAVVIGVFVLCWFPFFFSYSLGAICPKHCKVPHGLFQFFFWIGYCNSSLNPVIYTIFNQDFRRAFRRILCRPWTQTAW
Sequence of Cytochrome P450 2D6 (P10635 whole entry): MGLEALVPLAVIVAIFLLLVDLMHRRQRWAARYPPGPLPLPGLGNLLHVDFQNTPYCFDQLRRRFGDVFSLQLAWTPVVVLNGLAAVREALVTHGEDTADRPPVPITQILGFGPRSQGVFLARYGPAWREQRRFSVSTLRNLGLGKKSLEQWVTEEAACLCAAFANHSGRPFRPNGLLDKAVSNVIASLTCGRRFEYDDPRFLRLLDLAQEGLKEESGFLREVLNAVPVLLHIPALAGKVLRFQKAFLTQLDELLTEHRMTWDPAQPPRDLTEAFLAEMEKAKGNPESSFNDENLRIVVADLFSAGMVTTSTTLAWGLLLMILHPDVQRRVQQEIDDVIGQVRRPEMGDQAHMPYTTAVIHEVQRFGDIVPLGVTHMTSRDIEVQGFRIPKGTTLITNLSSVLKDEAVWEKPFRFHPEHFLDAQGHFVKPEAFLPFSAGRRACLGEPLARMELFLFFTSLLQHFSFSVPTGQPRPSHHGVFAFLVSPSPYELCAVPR

In the case of `COc1ccc2c(c1)C(=O)N(c1nc(C(=O)Nc3cnccc3N3CCNCC3)cs1)C2`, the concentration at 1 h [1] is reported as 57 ng/mL, the concentration at 6 h [2] is reported as 252 ng/mL and the concentration at 24 h [3] is reported as 6.29 ng/mL. The IC50 [4] was 4.8 µM, the inhibition at 5 min, 1 µM (hERG (KCNH2) [5]) was 82% and the inhibition at 10 µM (hERG (KCNH2) [6]) was 42%. For the same compound, the inhibition at 1 µM (hERG (KCNH2) [7]) was 4%, the inhibition at 1.5 ug/mL (hERG (KCNH2) [8]) was 24% and the inhibition [9] was 22.6%. For the same compound, the IC50 (Cytochrome P450 2D6) was over 30 µM, the IC50 (Cytochrome P450 3A4 [10]) was over 30 µM and the IC50 (Cytochrome P450 2C9) was over 30 µM. For the same compound, the IC50 (Cytochrome P450 3A4 [11]) was over 30 µM, the Tmax [12] was 6 h and the Cmax [13] was 600 nM. For the same compound, the AUC [14] was 7.2 µM·h, the inhibition [15] was 20.4% and the inhibition [16] was 6.1%. For the same compound, the inhibition [17] was 10.9%, the inhibition [18] was 25.7% and the inhibition [19] was 12.8%. It also gave an inhibition [20] of 14.4%, an inhibition [21] of 14.1% and an inhibition [22] of 10.1%. For the same compound, the inhibition [23] was 3.5%, the inhibition [24] was 21% and the inhibition [25] was 2.8%. The inhibition [26] was 8%, the concentration at 4 h [27] was 183 ng/mL and the inhibition [28] was 4.2%. For the same compound, the inhibition [29] was 21.8%, the inhibition [30] was 23.7% and the inhibition [31] was -5.8%. It also gave an IC50 [32] of 1300 nM, an IC50 [33] of 8.9 µM and an IC50 [34] of 6.8 µM. For the same compound, the IC50 [35] was over 30 µM, the IC50 [36] was over 30 µM and the IC50 [37] was 9.5 µM. It also gave an IC50 [38] of 21 µM, an IC50 [39] of 20 µM and an IC50 [40] of 30 µM. It also gave an IC50 [41] of over 30 µM and an IC50 [42] of over 30 µM.
